Calls of active or inactive are those of the source. The rule behind the calls is not given here.
How the values were obtained:
[1] = Selectivity for Trypanosoma cruzi triosephosphate isomerase over human triosephosphate isomerase
[2] = system: Trypanosoma cruzi; test: Antiparasitic activity against Trypanosoma cruzi T2 epimastigotes assessed as growth inhibition at 25 uM after 5 days; format: functional
Procedure, shortened: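 Late-log epimastigotes were grown axenically at 28 °C in BHI-tryptose with 5% fetal calf serum and seeded at 2×10^6/mL in medium containing compound (DMSO stock; final DMSO ≤1%, 1% DMSO control). Growth was read as A590 at day 0 and day 5. Inhibition = {1 − [(Ap − A0p)/(Ac − A0c)]} × 100. Means of two experiments.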

[3] = molecular target: Triosephosphate isomerase, glycosomal (Trypanosoma cruzi) (UniProt P52270); test: Inhibition of Trypanosoma cruzi triosephosphate isomerase at 400 uM after 2 hrs
Procedure, shortened: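 Recombinant E. coli-expressed enzyme, dialyzed into 100 mM triethanolamine/10 mM EDTA pH 7.4, was incubated with compound (DMSO stock) in 100 mM triethanolamine, 10 mM EDTA, pH 7.4, 10% DMSO at 36 °C for 2 h. An aliquot was then assayed for activity (glyceraldehyde 3-phosphate to dihydroxyacetone phosphate, α-glycerol phosphate dehydrogenase-coupled) with 5 ng enzyme. Irreversible inhibition was scored as loss of activity; means of two experiments.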

Sequence of Triosephosphate isomerase, glycosomal (Trypanosoma cruzi) (P52270 whole entry): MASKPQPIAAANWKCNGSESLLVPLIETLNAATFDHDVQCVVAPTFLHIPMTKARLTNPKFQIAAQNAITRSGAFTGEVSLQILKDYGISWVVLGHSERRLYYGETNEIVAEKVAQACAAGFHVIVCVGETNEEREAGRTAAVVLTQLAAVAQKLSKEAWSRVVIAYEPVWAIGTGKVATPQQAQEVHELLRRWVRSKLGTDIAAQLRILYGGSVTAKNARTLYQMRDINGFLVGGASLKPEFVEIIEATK

| Ratio [1] | inhibition [3] [%] | SMILES | Activity [2] |
| --- | --- | --- | --- |
| > 4 | 0 | COc1nn(CCOCCN2CCN(C/C=C/c3ccccc3)CC2)c2ccc([N+](=O)[O-])cc12 | Active |
| > 4 | 0 | O=S(=O)(NC1CCCCC1)NC1CCCCC1 | Active |
| > 4 | 0 | O=S(=O)(NCCc1ccccc1)NCCc1ccccc1 | Active |
| > 4 | 12 | C=CCNC(=S)N/N=C/c1ccco1 | Active |
| > 4 | 0 | [O-][n+]1onc2ccc(CN3CCN(C/C=C/c4ccccc4)CC3)cc21 | Active |
| > 4 | 2 | [O-][N+]1=c2ccc(/C=N/O)cc2=[N+]([O-])C12CCCC2 | Active |
| > 4 | 6 | C=CCNC(=S)N/N=C/c1ccc([N+](=O)[O-])o1 | Active |
| > 4 | 41 | Cc1c(CNc2cccc3ccccc23)no[n+]1[O-] | Active |
| > 4 | 12 | CCCCNC(=O)c1ccc2no[n+]([O-])c2c1 | Active |
| > 4 | 0 | COCCNC(=O)/C=C/c1ccc([N+](=O)[O-])o1 | Active |
| > 4 | 69 | [O-][n+]1onc2ccc(/C=C\[S+]([O-])c3ccccc3)cc21 (configuration not stated) | Active |
| > 4 | 15 | C=CCNC(=S)N/N=C/C=C/c1ccco1 | Active |
| > 4 | 15 | O=S(=O)(/C=C/c1ccc2no[n+]([O-])c2c1)c1ccc(F)cc1 | Active |
| > 4 | 16 | O=C(/C=C/c1ccc([N+](=O)[O-])o1)NC12CC3CC(CC(C3)C1)C2 | Active |
| > 4 | 4 | CCCN(CCC(C)C1CC=C(C)CC1)Cc1ccc2c(c1)=[N+]([O-])C(C)(C)[N+]=2[O-] (configuration not stated) | Active |
| > 4 | 8 | Cc1nnc[n+]([O-])c1/C=C/c1ccc(N(C)C)cc1 | Active |
| > 4 | 15 | Cc1nnc[n+]([O-])c1/C=C/c1ccc(Cl)cc1 | Active |
| > 4 | 27 | Cc1ccc2c(c1)=[N+]([O-])C1(CCCC1)[N+]=2[O-] | Active |
| > 4 | 18 | O=[N+]([O-])c1ccc2c(c1)c(OCc1ccccc1)nn2CCOCCN1CCN(C/C=C/c2ccccc2)CC1 | Active |
| > 4 | 16 | N#Cc1c2ccccc2[n+]([O-])n1-c1cccc2ccccc12 | Active |
| > 4 | 3 | COCCNC(=O)N/N=C/c1ccc2no[n+]([O-])c2c1 | Active |

| Ratio [1] | inhibition [3] [%] | SMILES | Activity [2] |
| --- | --- | --- | --- |
| > 4 | 0 | CCN(CC)CCCNS(=O)(=O)NCCCN(CC)CC | Active |
| > 4 | 24 | Oc1ccc(N/C(S)=N/c2ccccc2)cc1 | Active |
| > 4 | 23 | Cc1c(C(=O)Nc2ccccc2)[n+]([O-])c2cc(CNC/C=C/c3ccccc3)ccc2[n+]1[O-] | Active |
| > 4 | 28 | O=[N+]([O-])c1ccccc1/C=N/N1CCOCC1 | Active |
| > 4 | 14 | CCCCCCNC(=O)N/N=C/c1ccc([N+](=O)[O-])s1 | Active |
| > 4 | 11 | Cc1c(C)[n+]([O-])c2cc(C=O)ccc2[n+]1[O-] | Active |
| > 4 | 27 | O=C(N/N=C/c1ccc([N+](=O)[O-])o1)Oc1ccccc1 | Active |
| > 4 | 49 | O=C1C(=Cc2ccc([N+](=O)[O-])s2)C(=O)N(C2CCCCC2)S(=O)(=O)N1C1CCCCC1 | Active |
| > 4 | 4 | O=c1c2cc([N+](=O)[O-])ccc2n2n1CCCCC2 | Active |
| > 4 | 13 | O=C(/C=C/c1ccc([N+](=O)[O-])o1)NCCCl | Active |
| > 4 | 26 | CC1(C)[N+]([O-])=c2ccc(COc3ccc(C=O)cc3)cc2=[N+]1[O-] | Active |
| > 4 | 18 | N#Cc1c(N)[n+]([O-])c2ccc(CN3CCN(C/C=C/c4ccccc4)CC3)cc2[n+]1[O-] | Active |
| > 4 | 30 | CC(=O)CN1C(=O)c2ccccc2C1=O | Active |
| > 4 | 18 | CCCCNC(=O)N/N=C/c1ccc([N+](=O)[O-])s1 | Active |
| > 4 | 42 | C=CCNC(=S)N/N=C/c1ccc2c(c1)[n+]([O-])c(C)c(C)[n+]2[O-] | Active |
| > 4 | 72 | CCCCCCNC(=O)N/N=C/C=C/c1ccc([N+](=O)[O-])o1 | Active |
| > 4 | 11 | O=[N+]([O-])c1ccccc1C=Cc1ccc2no[n+]([O-])c2c1 | Active |
| > 4 | 15 | O=C(O)c1ccc(-c2nsc(CO)n2)cc1 | Active |
| > 4 | 14 | CSc1ccc(/C=C/C(=O)c2ccccc2)cc1 | Active |
| > 4 | 0 | NS(=O)(=O)NCc1ccccc1 | Active |
| > 4 | 66 | [O-][n+]1onc2ccc(/C=C/c3ccccc3)cc21 | Active |

| Ratio [1] | inhibition [3] [%] | SMILES | Activity [2] |
| --- | --- | --- | --- |
| > 4 | 65 | CCOC(=O)c1nsc(-c2cc(C(C)(C)C)c(O)c(C(C)(C)C)c2)n1 | Active |
| > 4 | 0 | O=C(/C=C/c1ccc([N+](=O)[O-])o1)N1CCN(C/C=C/c2ccccc2)CC1 | Active |
| > 4 | 12 | O=c1c2cc([N+](=O)[O-])ccc2n2n1CCOCC2 | Active |
| > 4 | 22 | [O-][n+]1onc2ccc(C=Cc3ccc(Br)cc3)cc21 | Active |
| > 4 | 45 | C=CCNC(=S)N/N=C/c1ccc2c(c1)[n+]([O-])c(C#N)c(N)[n+]2[O-] | Active |
| > 4 | 26 | Cc1c(/C=C/c2ccc(N(C)C)cc2)[n+]([O-])cn[n+]1[O-] | Active |
| > 4 | 2 | COC(=O)N/N=C/c1c(C)no[n+]1[O-] | Active |
| > 4 | 8 | COC(=O)/C=C/c1ccc2no[n+]([O-])c2c1 | Active |
| > 4 | 23 | CC(=N\c1ccc(C)cc1)/C(C)=N/c1ccc(C)cc1 | Active |
| > 4 | 0 | [O-][n+]1onc2ccc(/C=C\c3ccccc3)cc21 | Active |
| > 4 | 25 | CC1[N+]([O-])=c2ccc(Cc3ccccc3)cc2=[N+]1[O-] (configuration not stated) | Active |
| > 4 | 12 | C=CCNC(=S)N/N=C/C=C/c1ccc([N+](=O)[O-])o1 | Active |
| > 4 | 7 | CN(C/C=C/c1ccccc1)Cc1ccc2no[n+]([O-])c2c1 | Active |
| > 4 | 25 | O=C(/C=C/c1cccs1)c1ccccc1O | Active |
| > 4 | 20 | O=[N+]([O-])c1ccc(N2CCSCC2)c([N+](=O)[O-])c1 | Active |
| > 4 | 33 | [O-][n+]1onc2ccc(C=Cc3ccc(C(F)(F)F)cc3)cc21 | Active |
| > 4 | 38 | O=C(NCCc1ccccc1)N/N=C/c1ccc2no[n+]([O-])c2c1 | Active |
| > 4 | 2 | CCCCNC(=O)N/N=C/c1c(C)no[n+]1[O-] | Active |
| – | 7 | CC(=O)Oc1c(C)c(C)c2c(c1C)CCC(C)(C(=O)NCCO[N+](=O)[O-])O2 (configuration not stated) | – |
| – | 23 | [O-][n+]1onc(-c2ccccc2)c1CO | – |

| SMILES | Ratio [1] | inhibition [3] [%] | Activity [2] |
| --- | --- | --- | --- |
| O=Cc1c(-c2ccccc2)no[n+]1[O-] | > 4 | 53 | Active |
| Cc1ccc2no[n+]([O-])c2c1 | > 4 | 8 | Active |
| CNC(=S)N/N=C/C=C/c1ccc([N+](=O)[O-])o1 | > 4 | 9 | Active |
| [O-][n+]1onc(-c2ccccc2)c1CNc1ccc(Br)cc1 | > 4 | 48 | Active |
| [O-][n+]1onc(-c2ccccc2)c1CN1CCN(c2ncccn2)CC1 | > 4 | 8 | Active |

— ChEMBL document CHEMBL1629474, “Massive screening yields novel and selective Trypanosoma cruzi triosephosphate isomerase dimer-interface-irreversible inhibitors with anti-trypanosomal activity” (Eur J Med Chem, 2010)
